pIC50: −log10 of the molar value.
What was measured:
[1] = molecular target: T1, Serine/threonine-protein kinase pim-3 (Homo sapiens, UniProt Q86V86); assay: Inhibition of human PIM3 using RSRHSSYPAGT as substrate after 30 mins
LNCaP = assay: Antiproliferative activity against human LNCAP cells assessed as cell growth inhibition at 10 uM after 72 hrs by MTS assay; type: functional; settings: read-out: GI
In short: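 LNCaP cells grown in RPMI 1640 with 10% FCS at 37 °C, 5% CO2, seeded at 5000 per well. After 24 h, compound in DMSO (1% final) added at 10 µM for 72 h; DMSO controls. Viable cells by MTS absorbance at 490 nm; percent proliferation inhibition.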

PC-3 [2] = assay: Antiproliferative activity against human PC3 cells assessed as cell growth inhibition at 10 uM after 72 hrs by MTS assay; type: functional; settings: PC-3, 72 h, read-out: GI
In short: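 PC3 cells kept in RPMI 1640 plus 10% FCS (37 °C, 5% CO2) and plated at 2500 per well. Compound added 24 h later at 10 µM in DMSO (1% final), 72 h exposure, vehicle controls. MTS read at 490 nm; percent inhibition of proliferation.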

[3] = molecular target: T1, Serine/threonine-protein kinase pim-3; assay: Inhibition of human PIM3 assessed as residual activity using RSRHSSYPAGT as substrate at 1 uM after 30 mins
[4] = molecular target: T1, Serine/threonine-protein kinase pim-3; assay: Inhibition of human PIM3 assessed as residual activity using RSRHSSYPAGT as substrate at 10 uM after 30 mins
[5] = molecular target: Serine/threonine-protein kinase pim-2 (Homo sapiens) (UniProt Q9P1W9); assay: Inhibition of human PIM2 assessed as residual activity using RSRHSSYPAGT as substrate at 1 uM after 30 mins
Chain of Serine/threonine-protein kinase pim-2 (Homo sapiens) (Q9P1W9 whole entry, looked up): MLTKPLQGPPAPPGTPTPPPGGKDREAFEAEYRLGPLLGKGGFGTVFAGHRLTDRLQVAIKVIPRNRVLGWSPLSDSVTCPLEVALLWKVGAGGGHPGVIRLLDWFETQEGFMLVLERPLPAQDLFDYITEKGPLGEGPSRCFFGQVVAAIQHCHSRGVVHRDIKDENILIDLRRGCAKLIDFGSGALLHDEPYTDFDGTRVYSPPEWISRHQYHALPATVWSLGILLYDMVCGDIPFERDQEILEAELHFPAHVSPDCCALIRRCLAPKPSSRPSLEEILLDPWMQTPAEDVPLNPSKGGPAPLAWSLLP

[6] = molecular target: Serine/threonine-protein kinase pim-2 (Homo sapiens) (UniProt Q9P1W9); assay: Inhibition of human PIM2 assessed as residual activity using RSRHSSYPAGT as substrate at 10 uM after 30 mins
[7] = molecular target: T2, Serine/threonine-protein kinase pim-1 (Homo sapiens, UniProt P11309); assay: Inhibition of human PIM1 using RSRHSSYPAGT as substrate after 30 mins
Target sequence in this assay (P11309 whole entry): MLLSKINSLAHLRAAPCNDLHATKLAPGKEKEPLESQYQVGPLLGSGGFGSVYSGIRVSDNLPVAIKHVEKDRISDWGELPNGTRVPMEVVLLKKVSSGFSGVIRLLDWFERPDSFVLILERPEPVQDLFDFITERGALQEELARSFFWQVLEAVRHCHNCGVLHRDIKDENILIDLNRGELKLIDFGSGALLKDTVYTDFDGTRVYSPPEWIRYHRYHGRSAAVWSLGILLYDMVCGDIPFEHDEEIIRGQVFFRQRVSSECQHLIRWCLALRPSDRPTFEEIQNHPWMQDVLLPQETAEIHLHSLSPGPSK

[8] = molecular target: T2, Serine/threonine-protein kinase pim-1; assay: Inhibition of human PIM1 assessed as residual activity using RSRHSSYPAGT as substrate at 1 uM after 30 mins
Target sequence in this assay (P11309 whole entry, looked up): as the sequence (P11309 whole entry) above

[9] = molecular target: T2, Serine/threonine-protein kinase pim-1; assay: Inhibition of human PIM1 assessed as residual activity using RSRHSSYPAGT as substrate at 10 uM after 30 mins
Target sequence in this assay (P11309 whole entry, looked up): as the sequence (P11309 whole entry) above

PC-3 [10] = assay: Antiproliferative activity against human PC3 cells assessed as cell growth inhibition after 72 hrs by MTS assay; type: functional, cell-based; settings: PC-3, 72 h

pIC50 [1]	Activity [3] [%]	Activity [4] [%]	Activity [5] [%]	Activity [6] [%]	pIC50 [7]	Activity [8] [%]	Activity [9] [%]	pIC50 (PC-3 [10])	SMILES	inhibition of growth at 10 µM (LNCaP) [%]	inhibition of growth at 10 µM (PC-3 [2]) [%]
6.22	–	–	–	–	–	–	–	–	COc1ccc2[nH]c3c(N)cc4n[nH]cc4c3c2c1	–	–
6.64	26	19	57	54	6.70	48	39	–	O=[N+]([O-])c1cc2[nH]ncc2c2c1[nH]c1ccc(Cl)cc12	0	50
6.96	–	–	–	–	6.66	–	–	–	COc1ccc2[nH]c3c([N+](=O)[O-])cc4c[nH]nc4c3c2c1	–	–
7.05	50	38	90	93	–	69	60	–	O=[N+]([O-])c1cc2cn[nH]c2c2c1[nH]c1ccc(Cl)cc12	28	51
6.68	–	–	–	–	6.40	–	–	–	O=[N+]([O-])c1cc2c[nH]nc2c2c1[nH]c1ccccc12	–	–
–	28	23	77	72	–	41	39	–	COc1ccc2[nH]c3c([N+](=O)[O-])cc4cn[nH]c4c3c2c1	19	29
–	21	11	54	35	–	29	13	5.64	COc1ccc2[nH]c3c([N+](=O)[O-])cc4[nH]ncc4c3c2c1	27	74
6.96	–	–	–	–	6.82	–	–	–	COc1ccc2[nH]c3c([N+](=O)[O-])cc4n[nH]cc4c3c2c1	–	–
–	51	16	123	54	–	70	23	–	COc1ccc2[nH]c3c(N)cc4[nH]ncc4c3c2c1	39	46
7.00	–	–	–	–	7.40	–	–	–	O=[N+]([O-])c1cc2n[nH]cc2c2c1[nH]c1ccccc12	–	–

More lines, now with the values behind:

SMILES	pIC50 [1]	Activity [3] [%]	Activity [4] [%]	Activity [5] [%]	Activity [6] [%]	pIC50 [7]	Activity [8] [%]	Activity [9] [%]	pIC50 (PC-3 [10])	inhibition of growth at 10 µM (LNCaP) [%]	inhibition of growth at 10 µM (PC-3 [2]) [%]
Nc1cc2[nH]ncc2c2c1[nH]c1ccccc12	–	66	20	96	71	–	61	16	–	56	56
Nc1cc2cn[nH]c2c2c1[nH]c1ccc(Cl)cc12	–	55	14	115	79	–	85	29	–	35	43
Nc1cc2[nH]ncc2c2c1[nH]c1ccc(Cl)cc12	6.96	28	7	107	34	5.96	45	8	–	27	45
Nc1cc2cn[nH]c2c2c1[nH]c1ccccc12	–	63	20	116	78	–	98	54	–	28	31
COc1ccc2[nH]c3c(N)cc4cn[nH]c4c3c2c1	6.15	46	14	120	70	–	93	43	–	8	28
O=[N+]([O-])c1cc2[nH]ncc2c2c1[nH]c1ccccc12	–	28	17	49	38	–	14	15	5.52	38	85
O=[N+]([O-])c1cc2cn[nH]c2c2c1[nH]c1ccccc12	–	22	16	76	46	–	44	26	–	45	59
